As usually defined, the inhibition is the change of the read-out against control, counted positive when it falls.

Out of some 300,000 compounds screened, about 4,400 (1.5%) were called active. Many of the other results were omitted from the sample, so actives are more common in it than they were. Values without a mark were called inactive.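 The calls were made as follows: active = mean inhibition across valid replicates above about 55% (limit read from the data); inconclusive = mean below that limit but half or more replicates reach it; inactive = mean below it, under half of replicates reach it.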

This experiment in a line: inhibitors of intracellular T. cruzi growth, primary screen, luminescence, NIH3T3 host cells (AID 1885).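 Also: signal also drops with host cell toxicity which is not excluded here; 0% = plate median of DMSO wells and 100% = zero luminescence signal; higher percent means less beta-gal luminescence so fewer parasites.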 The note with it: T. cruzi beta-gal in NIH3T3, luminescence, 90 h; hits give high values; concentration not given here. The essentials: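 System: mouse NIH/3T3 fibroblasts infected with β-gal-expressing T. cruzi Tulahuen C4 / Input: NIH/3T3 cells, 5,000 per well / Buffer or medium: Low-serum DMEM with 2% FBS / Probe or stimulus: 5000 reporter trypomastigotes per well / Schedule: ≥90 h infection period, 3 h prior cell attachment / Measured by: GalScreen luminescence, 60 min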
For the compound `Cc1cccc(NC(=O)Nc2nnc(-c3ccccc3)o2)c1`, the inhibition was -4.53%.

For the compound `Cc1cccnc1NC(=O)c1cccc(S(=O)(=O)N2CCN(c3ccc(F)cc3)CC2)c1`, the inhibition was 13.5%.

In the case of `Fc1cc(Br)ccc1NC(=S)Nc1cccnc1`, the inhibition was -15.3%.

In the case of `Cc1ccc(NC(=O)CSCC(=O)Nc2sccc2C#N)cc1`, the inhibition is -1.58%.

Regarding `CC(=O)c1cccc(CN2CCC(CO)(Cc3ccccc3)CC2)c1`, the inhibition is 11.2%.

For `Cn1c(CCc2ccccc2)nnc1SCC(N)=O`, the inhibition is -8.67%.

In the case of `Cc1c(C(=O)N2CCCC2)c(S(=O)(=O)NCC(C)c2ccccc2)c(C)n1C` (stereo unspecified), the inhibition was -5.32%.

Turning to `Cc1nc(N2CCOCC2)c2c(C)c(C(=O)Nc3ccc(C(F)(F)F)cc3)sc2n1`, the inhibition was 68% (active).

Turning to `O=C(NN1CCOCC1)c1cccc(F)c1`, the inhibition was -3.38%.

As to `CC(C)c1csc(CN2CCC(CO)(Cc3ccccc3)CC2)n1`, the inhibition was 67.1% (active).

On to `CCN1CCN(c2ccc(S(=O)(=O)N3CCCCC3)cc2NC(=O)Cc2c(Cl)cccc2Cl)CC1`, for which the inhibition was 65.7% (active).

For `CC(=O)c1cc(CN2CCC(n3nccc3NC(=O)c3ccccc3Cl)CC2)cs1`, the inhibition was 9.08%.

Regarding `CCCc1nc(NCc2ccc3c(c2)OCO3)c2nnn(Cc3ccccc3Cl)c2n1`, the inhibition was 11.9%.

Turning to `O=C(Cn1cnc2cc([N+](=O)[O-])ccc2c1=O)NC(=O)NCc1ccccc1`, the inhibition is 62.3% (active).

For `COc1ccc(C2=NN(C(=O)c3cccnc3)C(c3ccccc3)C2)cc1` (stereo unspecified), the inhibition was 3.02%.

Consider `Cc1cccc(Nc2nc(-c3ccccc3)cs2)n1`, for which the inhibition was 18.7%.

Consider `CCN1CCN(CCNC(=O)c2ccc(/C=C3/Sc4ccccc4N(Cc4cccc(C)c4)C3=O)cc2)CC1`, for which the inhibition is 59% (active).

For the compound `NC(=S)Nc1c(Cl)cccc1Cl`, the inhibition was -4.22%.

As for `Cc1ccccc1NCC(=O)N/N=C\c1ccc([N+](=O)[O-])s1`, the inhibition is 64.6% (active).

Regarding `CCC(C)(C)n1nnnc1C(c1ccccc1OC)N1CCSCC1` (stereo unspecified), the inhibition was -14.5%.

`COc1ccccc1OCCn1c(SCC(N)=O)nc2ccccc21`: the inhibition is -6.95%.

With `Cc1c(NC(=O)C(C)Oc2cccc(Cl)c2)c(=O)n(-c2ccccc2)n1C` (stereo unspecified), the inhibition was -6.21%.

`O=C(NNS(=O)(=O)c1ccc([N+](=O)[O-])cc1)C1CCCCC1`: the inhibition was -10.2%.

As to `Cc1nn(C)cc1/C=N/NC(=O)c1sc2ccccc2c1Cl`, the inhibition was -4.55%.

`CC(C)n1c(=O)[nH]c2cc(C(=O)Nc3ccccc3)ccc21`: the inhibition was -5.92%.

Consider `Cc1ccc(-n2nc3ccc(NC(=O)/C=C/c4ccco4)cc3n2)cc1C`, for which the inhibition was -97.4%.

Consider `Cc1cc(NC(=O)c2ccc(F)cc2)ccc1NC(=O)c1ccco1`, for which the inhibition is 14%.

As to `CCN(CC(=O)Nc1cc(Cl)ccc1C)C(=O)CN1C(=O)NC2(CCCC2)C1=O`, the inhibition is 2.7%.

With `CN(CC(=O)Nc1cccc(F)c1)C(=O)C1CC(=O)N(CCc2ccccc2)C1` (stereo unspecified), the inhibition was -2.73%.

For the compound `N/C(=N\OC(=O)COc1ccc([N+](=O)[O-])cc1)c1ccc(Br)cc1`, the inhibition was -1.86%.

On to `CN(CC(=O)Nc1ccc(F)cc1)CC(=O)Nc1ccc(Cl)c(S(=O)(=O)N2CCOCC2)c1`, for which the inhibition is -1.87%.

Turning to `NC(=O)c1c(NC(=O)c2ccccc2)sc2c1CCCC2`, the inhibition is 12.5%.

`COc1ccc(NS(=O)(=O)c2ccc(C)c(C(=O)NCC(c3cccs3)N3CCOCC3)c2)cc1` (stereo unspecified): the inhibition is 20.6%.

Consider `COc1ccc(C2CC(=O)Oc3ccc(C(C)(C)C)cc32)cc1` (stereo unspecified), for which the inhibition was -9.82%.

As to `O=C(NCc1ccncc1)NC12CC3CC(CC(C3)C1)C2`, the inhibition is -15.8%.

`CCOc1cc(NC(=O)c2ccccc2C(=O)O)c(OCC)cc1NC(=O)c1ccccc1F`: the inhibition was 60.5% (active).

In the case of `CCOC(=O)/C(=C\c1ccc([N+](=O)[O-])cc1)C(=O)c1cc(C(C)=O)c(Nc2ccccc2)s1`, the inhibition was 55.8% (active).

On to `COc1ccc(NC(=S)NCCN2CCC(C)CC2)cc1`, for which the inhibition was -11.2%.

Turning to `Cc1ccc(C)c(N2CCN(C(=O)CCCCn3c(=O)[nH]c4ccccc4c3=O)CC2)c1`, the inhibition was 4.26%.

With `CCN(CC)CCN(C(=O)c1cccc([N+](=O)[O-])c1)c1nc2ccc(OC)cc2s1`, the inhibition was 55.5% (active).

For `COc1ccccc1CCNC(=O)CN1C(=O)NC2(CCCC2)C1=O`, the inhibition is -8.97%.

Turning to `c1ccc2c(NC3C4CC5CC(C4)CC3C5)nc(N3CCOCC3)nc2c1` (stereo unspecified), the inhibition is 54.9% (active).

With `CCc1ccc(S(=O)(=O)N/N=C\c2ccc([N+](=O)[O-])o2)cc1`, the inhibition is 19%.

`CC(=O)Nc1ccc(Nc2c3ccccc3nc3ccccc23)cc1`: the inhibition is 59.7% (active).

On to `CCOC(=O)COc1ccc([N+](=O)[O-])cc1`, for which the inhibition was -3.58%.

`Cc1ccc(C(=O)NC2CCCC(C)C2C)cc1S(=O)(=O)N1CCCCC1` (stereo unspecified): the inhibition was 19.9%.

For `Cc1[nH]nc(-c2ccc(OCc3cnn(-c4ccccc4)c3)cc2O)c1Oc1ccc(Cl)cc1`, the inhibition was 57.6% (active).

For the compound `COc1ccc(CNC(=O)C(=O)N2CCC3(CC2)OCCN3S(=O)(=O)c2ccc(C)cc2)cc1`, the inhibition is -4.09%.

As to `COc1cc(CNCc2ccc3c(c2)OCO3)c([N+](=O)[O-])cc1OC`, the inhibition was 9.09%.

With `COC(=O)COc1ccc2c(c1C)O/C(=C\c1ccco1)C2=O`, the inhibition was 0.57%.

With `O=C(NC1CCCCC1)C1CCC(CNS(=O)(=O)c2ccccc2)CC1` (stereo unspecified), the inhibition was -8.43%.

As for `COCCN1C(=O)N(c2ccc(Cl)cc2)C(=O)C1CC(=O)Nc1cc(OC)cc(OC)c1` (stereo unspecified), the inhibition is -12.9%.

For the compound `Cc1cc(C)c2nc(-c3ccco3)cc(C(=O)O)c2c1`, the inhibition was -8.53%.

Turning to `COc1ccc(C2c3[nH]c4ccccc4c3C[C@H]3C(=O)N(CC(C)C)CC(=O)N23)c(OC)c1` (stereo partly specified), the inhibition is 9.19%.

As for `O=C1[C@H]2[C@@H](c3ccc(F)cc3)N3C(=O)N(c4ccc(C(F)(F)F)cc4)C(=O)[C@@]3(Cc3ccccc3)[C@H]2C(=O)N1C1CCCCC1`, the inhibition is 36.5%.

As to `C=CCc1cc(C)ccc1OCCCn1ccnc1`, the inhibition is 36.6%.

Values taken from PubChem BioAssay AID1885 (Broad Institute, 2009).
